Consider four molecules from ChEMBL document CHEMBL1148107, “Phomadecalins A-D and phomapentenone A: new bioactive metabolites from Phoma sp. NRRL 25697, a fungal colonist of Hypoxylon stromata” (2002).

One test has as its system Bacillus subtilis. The experiment in a line: Antimicrobial activity against Bacillus subtilis ATCC 6051 at 200 ug/disk. The class given is functional. The conditions noted are these: read-out: IZ. Summed up: (§1)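 Standard disk diffusion assay with 200 µg of compound applied per disk. Activity was read as the diameter (mm) of the zone of growth inhibition around the disk.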

For another test, the system named is Staphylococcus aureus. The experiment in a line: Antimicrobial activity against Staphylococcus aureus ATCC 29213 at 200 ug/disk. The conditions noted are these: read-out: IZ. The class given is functional. Summed up: as §1
The next test deals with Candida albicans. The experiment in a line: Antimicrobial activity against Candida albicans ATCC 90029 at 200 ug/disk. The class given is functional, organism-based. Summed up:
as §1

The source made the active and inactive calls. The calls are words filed in the database; no cut-off is given here.

In the case of `C=C(CO)[C@@]12O[C@@H]1[C@@]1(C)C(=C[C@H]2O)C=CC[C@@H]1C` [PHOMADECALIN A], the results for the zone of inhibition at 200 µg/disc in the test on Bacillus subtilis and in the test with Staphylococcus aureus were 18 mm and 10 mm, respectively. Moreover, in the test on Candida albicans, the outcome was inactive.

Turning to `C=C(COC(C)=O)[C@@]12O[C@@H]1[C@@]1(C)C(=C[C@H]2O)C=C[C@@H](O)[C@@H]1C` [PHOMADECALIN B], the zone of inhibition at 200 µg/disc came to 10 mm with Bacillus subtilis and 8 mm in the test with Staphylococcus aureus. Besides, in the test on Candida albicans, the result was inactive.

In the case of `C=C(CO)[C@@]12O[C@@H]1[C@@]1(C)C(=C[C@H]2O)C=CC(=O)[C@@H]1C` [PHOMADECALIN C], in the test on Bacillus subtilis, the zone of inhibition at 200 µg/disc came to 12 mm.

On to `C=C(CO)[C@@]12O[C@@H]1[C@@]1(C)C(=C[C@H]2O)C=C[C@@H](O)[C@@H]1C` [PHOMADECALIN D], for which the results for the zone of inhibition at 200 µg/disc with Bacillus subtilis and in the test on Staphylococcus aureus were 9 mm and 8 mm, respectively. Besides, the result with Candida albicans was inactive.
